Results published in ChEMBL document CHEMBL2203099, “Identification of a crucial amino acid in the helix position 6.51 of human tachykinin neurokinin 1 and 3 receptors contributing to the insurmountable mode of antagonism by dual NK₁/NK₃ antagonists” (J Med Chem, 2012).
Changes are numbered by the printed parent chain. Active and inactive are the calls of the source. The calls are words filed in the database; no cut-off is given here.

Experiments:
[1] = molecular target: T1, Substance-P receptor (Homo sapiens, UniProt P25103); assay: Binding affinity at human NK1 receptor
T1 sequence (P25103 whole entry): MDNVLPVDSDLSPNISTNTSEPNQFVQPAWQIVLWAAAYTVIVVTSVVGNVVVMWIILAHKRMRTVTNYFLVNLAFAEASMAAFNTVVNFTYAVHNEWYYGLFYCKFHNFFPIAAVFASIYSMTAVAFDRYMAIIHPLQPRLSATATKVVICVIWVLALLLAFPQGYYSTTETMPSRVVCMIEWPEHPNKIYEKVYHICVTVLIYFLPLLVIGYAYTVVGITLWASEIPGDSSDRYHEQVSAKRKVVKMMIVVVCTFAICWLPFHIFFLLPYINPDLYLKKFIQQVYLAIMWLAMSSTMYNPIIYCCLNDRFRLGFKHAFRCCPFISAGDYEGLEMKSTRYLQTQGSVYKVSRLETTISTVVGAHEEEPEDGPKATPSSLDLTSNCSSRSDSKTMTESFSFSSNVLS

[2] = molecular target: T2, Substance-P receptor (Homo sapiens, UniProt P25103, F264Y); assay: Partial noncompetitive inhibition of human F264Y6.51 mutant expressed in HEK293 cells assessed as decrease in SP1-induced [3H]IP accumulation after 20 mins; assay type: cell-based; settings: read-out: pA2 (converted)
T2 sequence (P25103 whole entry F264Y): as the sequence (P25103 whole entry) above, with F264Y counted along it

[3] = molecular target: T1, Substance-P receptor; assay: Noncompetitive inhibition of wild type human NK1 receptor expressed in HEK293 cells assessed as decrease in SP1-induced [3H]IP accumulation after 20 mins; assay type: cell-based
[4] = test system: Gerbillinae; assay: Inhibition of foot tapping response in po dosed gerbil; assay type: functional
[5] = test system: HEK293; assay: Selectivity ratio of Ki for human NK3 H316W mutant expressed in HEK293 cells to Ki for wild type human NK3 receptor expressed in HEK293 cells; assay type: cell-based
[6] = test system: HEK293; assay: Selectivity ratio of Ki for human NK3 H316F mutant expressed in HEK293 cells to Ki for wild type human NK3 receptor expressed in HEK293 cells; assay type: cell-based
[7] = test system: HEK293; assay: Selectivity ratio of Ki for human NK3 Y247W mutant expressed in HEK293 cells to Ki for wild type human NK3 receptor expressed in HEK293 cells; assay type: cell-based
[8] = molecular target: Neuromedin-K receptor (Homo sapiens, UniProt P29371, Y247W); assay: Displacement of radioligand [3H]osanetant at human NK3 Y247W mutant expressed in HEK293 cells; assay type: cell-based
Neuromedin-K receptor (Homo sapiens, UniProt P29371, Y247W), sequence (P29371 whole entry Y247W): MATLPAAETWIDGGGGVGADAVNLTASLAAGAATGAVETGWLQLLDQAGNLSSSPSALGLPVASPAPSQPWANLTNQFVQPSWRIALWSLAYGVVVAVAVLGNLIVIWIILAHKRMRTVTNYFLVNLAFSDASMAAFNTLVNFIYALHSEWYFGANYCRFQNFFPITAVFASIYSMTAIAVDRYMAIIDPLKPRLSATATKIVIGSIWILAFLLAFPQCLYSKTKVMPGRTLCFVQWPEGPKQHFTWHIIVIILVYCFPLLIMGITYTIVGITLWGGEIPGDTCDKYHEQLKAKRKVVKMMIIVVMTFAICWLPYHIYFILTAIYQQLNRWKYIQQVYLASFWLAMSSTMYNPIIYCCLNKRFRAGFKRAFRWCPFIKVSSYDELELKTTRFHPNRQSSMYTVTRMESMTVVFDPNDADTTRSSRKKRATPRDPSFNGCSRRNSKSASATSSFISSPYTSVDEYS

[9] = molecular target: Neuromedin-K receptor (Homo sapiens, UniProt P29371, Y247F); assay: Displacement of radioligand [3H]osanetant at human NK3 Y247F mutant expressed in HEK293 cells; assay type: cell-based
[10] = test system: HEK293; assay: Selectivity ratio of Ki for wild type human NK3 receptor expressed in HEK293 cells to Ki for human NK3 Y315F6.51 mutant expressed in HEK293 cells; assay type: cell-based
[11] = molecular target: T2, Substance-P receptor; assay: Displacement of radioligand [3H]SP from human NK1 F264Y6.51 mutant expressed in HEK293 cells; assay type: cell-based
Method in brief: (§1)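 Membranes from transiently transfected HEK293 cells, 2.5 μg protein/well, in 50 mM HEPES pH 7.4 with 3 mM MnCl2, phosphoramidon, leupeptin and 0.04% BSA. 10 competitor concentrations (0.0003–10 μM), 90 min at rt. Nonspecific binding with 10 μM NK1 antagonist. Filtration, then scintillation counting. Ki by Cheng–Prusoff. Three experiments, each in duplicate.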

[12] = molecular target: T1, Substance-P receptor; assay: Displacement of radioligand [3H]SP from wild type human NK1 receptor expressed in HEK293 cells; assay type: cell-based; method in brief: as §1
[13] = test system: T3, Neuromedin-K receptor (Homo sapiens), P29371 [Y247F]; assay: Noncompetitive inhibition at human NK3 Y247F5.38 mutant expressed in HEK293 cells assessed as decrease in [MePhe7]NKB-induced [3H]IP accumulation after 20 mins; assay type: cell-based
T3 sequence (whole entry): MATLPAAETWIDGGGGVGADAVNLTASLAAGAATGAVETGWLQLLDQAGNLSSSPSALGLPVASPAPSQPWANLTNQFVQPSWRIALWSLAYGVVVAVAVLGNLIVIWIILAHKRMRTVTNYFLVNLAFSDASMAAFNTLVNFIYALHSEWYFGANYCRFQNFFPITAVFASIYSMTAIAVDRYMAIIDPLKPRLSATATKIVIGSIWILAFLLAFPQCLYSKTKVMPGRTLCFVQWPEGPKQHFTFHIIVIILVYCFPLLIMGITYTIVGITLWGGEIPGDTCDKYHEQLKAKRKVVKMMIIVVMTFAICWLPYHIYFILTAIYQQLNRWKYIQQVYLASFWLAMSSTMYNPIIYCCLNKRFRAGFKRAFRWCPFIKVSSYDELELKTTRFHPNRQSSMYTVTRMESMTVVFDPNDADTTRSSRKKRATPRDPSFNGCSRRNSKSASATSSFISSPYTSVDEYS
Method in brief: (§2)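 HEK293 cells transiently expressing human NK3 WT or mutant, labeled with myo-[³H]inositol in LiCl buffer. Antagonist preincubated 20 min at 37 °C, then [MePhe⁷]NKB (0.01 nM–1 μM) added for 45 min at 37 °C. [³H]IP read by SPA beads. Schild analysis of EC50 shift and Emax depression across increasing antagonist concentrations gives pA2, slope and mode of antagonism.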

[14] = test system: T4, Neuromedin-K receptor (Homo sapiens), P29371 [H316W]; assay: Antagonist activity at human NK3 H316W6.52 mutant expressed in HEK293 cells assessed as decrease in [MePhe7]NKB-induced [3H]IP accumulation after 20 mins; assay type: functional, cell-based; method in brief: as §2
T4 sequence (whole entry): T3 sequence (whole entry) with F247Y, H316W

[15] = molecular target: T5, Neuromedin-K receptor (Homo sapiens) (UniProt P29371); assay: Noncompetitive inhibition at wild type human NK3 expressed in HEK293 cells assessed as decrease in [MePhe7]NKB-induced [3H]IP accumulation after 20 mins; assay type: cell-based; method in brief: as §2
T5 sequence (whole entry): T3 sequence (whole entry) with F247Y

For `Cc1cc(F)ccc1-c1cc(N2CC[C@H](O)[C@H]2CO)ncc1N(C)C(=O)C(C)(C)c1cc(C(F)(F)F)cc(C(F)(F)F)c1`, the Ki [1] was 0.7 nM, the Kb [2] was 28.8 nM and the inhibition [3] was “Active”. For the same compound, the ED50 [4] was 0.4 mg/kg, the Ratio Ki [5] was 693 and the Ratio Ki [6] was 4.3. It also gave a Ratio Ki [7] of 1.2, a Ki [8] of 3.4 nM and a Ki [9] of 3.9 nM. It also gave a Ratio Ki [10] of 4.1, a Ki [11] of 1.1 nM and a Ki [12] of 0.7 nM. For the same compound, the inhibition [13] was “Active”, the Activity [14] was “inactive” and the inhibition [15] was “Active”.
